Measured values from ChEMBL document CHEMBL1149790, “Synthesis of some novel thiourea derivatives obtained from 5-[(4-aminophenoxy)methyl]-4-alkyl/aryl-2,4-dihydro-3H-1,2,4-triazole-3-thiones and evaluation as antiviral/anti-HIV and anti-tuberculosis agents” (Eur J Med Chem, 2008).
Converted amounts (≈) assume the structure as drawn. The source made the active and inactive calls. The rule behind the calls is not given here.

Columns and labels:
Mycobacterium avium = test: Antitubercular activity against Mycobacterium avium; type: functional
[1] = system: Mycobacterium tuberculosis; test: Antitubercular activity against Mycobacterium tuberculosis H37Rv
Mycolicibacterium aurum = test: Antitubercular activity against Mycobacterium aurum A1; type: functional
Human alphaherpesvirus 2 [2] = test: Antiviral activity against HSV2 G in human E6SM cells assessed as reduction of virus-induced cytopathogenicity; type: functional; conditions: Human alphaherpesvirus 2, G
Summary of the method: (§1)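 Confluent cell monolayers (E6SM, HEL, HeLa or Vero, per line) inoculated with 100 CCID50 virus; 1 h adsorption, residual virus removed, then incubated with compound at 400, 200, 100 … µg/ml. Cytopathicity scored once complete in untreated virus controls; MIC = concentration inhibiting virus-induced cytopathicity.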

Coxsackievirus B4 [3] = test: Antiviral activity against Coxsackie virus B4 in african green monkey Vero cells assessed as reduction of virus-induced cytopathogenicity; type: functional; conditions: Enterovirus B; summary of the method: as §1
Punta Toro virus = test: Antiviral activity against Punta Toro virus in african green monkey Vero cells assessed as reduction of virus-induced cytopathogenicity; type: functional; summary of the method: as §1
[4] = system: Respiratory syncytial virus; test: Antiviral activity against respiratory syncytial virus in human HeLa cells assessed as inhibition of virus-induced cytopathogenicity; type: functional; summary of the method: as §1
Human betaherpesvirus 5 [5] = test: Antiviral activity against human cytomegalovirus Davis infected HEL cells assessed as reduction in virus plaque formation; type: functional, organism-based; conditions: Human betaherpesvirus 5, Davis
Human alphaherpesvirus 2 [6] = test: Antiviral activity against HSV2 G in human HEL cells assessed as reduction of virus-induced cytopathogenicity; type: functional; conditions: Human alphaherpesvirus 2, G; summary of the method: as §1
[7] = Cytotoxicity against human MT4 cells by MTT assay; type: cell-based
Summary of the method: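 Mock-infected MT-4 cells (6 × 10⁵ cells/ml) with serial five-fold compound dilutions in triplicate; MTT reduction read at 540 and 690 nm after 5 days, median OD of three wells; CC50 = concentration reducing OD540 of mock-infected control by 50%.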

Human alphaherpesvirus 3 [8] = test: Antiviral activity against TK+ VZV OKA infected HEL cells assessed as reduction in virus plaque formation; type: functional, organism-based; conditions: Human alphaherpesvirus 3, OKA
[9] = Cytotoxicity against human HeLa cells; type: cell-based
Summary of the method: (§2)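 Uninfected cell cultures exposed to test compounds alongside antiviral assays; minimum cytotoxic concentration (MCC) = concentration causing a microscopically detectable alteration of cell morphology.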

[10] = system: Human immunodeficiency virus 2; test: Antiviral activity against HIV2 ROD in human MT4 cells assessed as protection against virus-induced cytopathogenicity by MTT assay; type: functional, organism-based; parameters: Activity: concentration or dose not given beside the values; conditions: for IC50: Human immunodeficiency virus 2, ROD, MT4
Summary of the method: (§3)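 MT-4 cells at 6 × 10⁵ cells/ml infected with HIV-1 IIIB or HIV-2 ROD at 100–300 CCID50; compounds in serial five-fold dilutions, triplicate mock- and virus-infected wells. MTT viability read at 540 and 690 nm after 5 days, median OD of three wells; EC50 = 50% protection from viral cytopathic effect.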

[11] = Cytotoxicity against human HEL cells assessed as alteration of cell morphology; type: cell-based; summary of the method: as §2
Human alphaherpesvirus 1 [12] = test: Antiviral activity against HSV1 KOS in human HEL cells assessed as reduction of virus-induced cytopathogenicity; type: functional; conditions: Human alphaherpesvirus 1, KOS; summary of the method: as §1
Human alphaherpesvirus 3 [13] = test: Antiviral activity against TK- VZV 07/1 infected HEL cells assessed as reduction in virus plaque formation; type: functional, organism-based; conditions: Human alphaherpesvirus 3, 07/1, HEL
[14] = Cytotoxicity against human E6SM cells; type: cell-based; conditions: E6SM cells; summary of the method: as §2
Human respirovirus 3 = test: Antiviral activity against Parainfluenza 3 virus in african green monkey Vero cells assessed as reduction of virus-induced cytopathogenicity; type: functional; summary of the method: as §1
[15] = system: Mycobacterium tuberculosis; test: Antitubercular activity against Mycobacterium tuberculosis H37Rv at 6.25 ug/ml by MABA assay; type: functional
Coxsackievirus B4 [16] = test: Antiviral activity against Coxsackie virus B4 in human HeLa cells assessed as inhibition of virus-induced cytopathogenicity; type: functional; conditions: Enterovirus B; summary of the method: as §1
[17] = system: Mammalian orthoreovirus 1; test: Antiviral activity against Reo virus 1 in african green monkey Vero cells assessed as reduction of virus-induced cytopathogenicity; type: functional; summary of the method: as §1
Human betaherpesvirus 5 [18] = test: Antiviral activity against human cytomegalovirus AD169 infected HEL cells assessed as reduction in virus plaque formation; type: functional, organism-based; conditions: Human betaherpesvirus 5, AD169, HEL
Vero = test: Cytotoxicity against african green monkey Vero cells; type: cell-based; conditions: chlorocebus sabaeus; summary of the method: as §2
Human alphaherpesvirus 1 [19] = test: Antiviral activity against thymidine kinase deficient and acyclovir resistant HSV1 KOS in human HEL cells assessed as reduction of virus-induced cytopathogenicity; type: functional; conditions: Human alphaherpesvirus 1, KOS; summary of the method: as §1
Sindbis virus = test: Antiviral activity against Sindbis virus in african green monkey Vero cells assessed as reduction of virus-induced cytopathogenicity; type: functional; summary of the method: as §1
[20] = system: Vesicular stomatitis virus; test: Antiviral activity against in Vesicular stomatitis virus in human E6SM cells assessed as reduction of virus-induced cytopathogenicity; type: functional; summary of the method: as §1
[21] = system: Vesicular stomatitis virus; test: Antiviral activity against in Vesicular stomatitis virus in human HEL cells assessed as reduction of virus-induced cytopathogenicity; type: functional; summary of the method: as §1
[22] = system: Vesicular stomatitis virus; test: Antiviral activity against vesicular stomatitis virus in human HeLa cells assessed as inhibition of virus-induced cytopathogenicity; type: functional; summary of the method: as §1
Human alphaherpesvirus 1 [23] = test: Antiviral activity against HSV1 KOS in human E6SM cells assessed as reduction of virus-induced cytopathogenicity; type: functional; conditions: Human alphaherpesvirus 1, KOS; summary of the method: as §1
[24] = Cytotoxicity against human HEL cells assessed as reduction of cell growth; type: cell-based
Summary of the method: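 HEL cells; CC50 = compound concentration reducing cell growth by 50%.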

Human alphaherpesvirus 1 [25] = test: Antiviral activity against thymidine kinase deficient and acyclovir resistant HSV1 KOS in human E6SM cells assessed as reduction of virus-induced cytopathogenicity; type: functional; conditions: Human alphaherpesvirus 1, KOS; summary of the method: as §1
[26] = system: Human immunodeficiency virus 1; test: Antiviral activity against HIV1 3B in human MT4 cells assessed as protection against virus-induced cytopathogenicity by MTT assay; type: functional, organism-based; parameters: Activity: concentration or dose not given beside the values; conditions: for IC50: Human immunodeficiency virus 1, 3B, MT4; summary of the method: as §3

Structure (SMILES)	MIC (Human alphaherpesvirus 2 [2]) [µg/mL]	MIC (Coxsackievirus B4 [3]) [µg/mL]	MIC (Punta Toro virus) [µg/mL]	MIC [4] [µg/mL]	EC50 (Human betaherpesvirus 5 [5]) [µg/mL]	MIC (Human alphaherpesvirus 2 [6]) [µg/mL]	CC50 [7] [µg/mL]	EC50 (Human alphaherpesvirus 3 [8]) [µg/mL]	MCC [9] [µg/mL]	Activity [10] [%]	IC50 [10] [µg/mL]	MCC [11] [µg/mL]	MIC (Human alphaherpesvirus 1 [12]) [µg/mL]	EC50 (Human alphaherpesvirus 3 [13]) [µg/mL]	MCC [14] [µg/mL]	MIC (Human respirovirus 3) [µg/mL]	Activity [15]	MIC (Coxsackievirus B4 [16]) [µg/mL]	MIC [17] [µg/mL]	EC50 (Human betaherpesvirus 5 [18]) [µg/mL]	further results
CC(C)CCOc1ccc(NC(=S)Nc2ccc(OCCC(C)C)cc2)cc1 [TIOCARLIDE]	–	–	–	–	–	–	–	–	–	–	–	–	–	–	–	–	–	–	–	–	MIC (Mycobacterium avium): 2 µg/mL (≈ 4.99 µM); MIC [1]: 2.5 µg/mL (≈ 6.24 µM); MIC (Mycolicibacterium aurum): 2 µg/mL (≈ 4.99 µM)
C=CCn1c(COc2ccc(N)cc2)n[nH]c1=S	240 (≈ 915 µM)	> 80	> 80	> 400	> 100	240 (≈ 915 µM)	> 125	> 100	> 400	9	> 125	> 400	> 400	> 100	> 400	> 80	inactive	> 400	> 80	> 100	Activity (Vero): 400 µg/mL; MIC (Human alphaherpesvirus 1 [19]): > 400 µg/mL; MIC (Sindbis virus): > 80 µg/mL; MIC [20]: > 400 µg/mL; MIC [21]: > 400 µg/mL; MIC [22]: > 400 µg/mL; MIC (Human alphaherpesvirus 1 [23]): > 400 µg/mL; CC50 [24]: > 50 µg/mL; MIC (Human alphaherpesvirus 1 [25]): > 400 µg/mL; Activity [26]: 3.5%; IC50 [26]: > 125 µg/mL
CCNC(=S)Nc1ccc(OCc2n[nH]c(=S)n2CC)cc1	240 (≈ 711 µM)	48 (≈ 142 µM)	> 80	> 80	55 (≈ 163 µM)	240 (≈ 711 µM)	94.2 (≈ 279 µM)	64 (≈ 190 µM)	400	8	> 91.1	> 400	> 400	58 (≈ 172 µM)	> 400	> 80	inactive	> 80	> 80	49 (≈ 145 µM)	Activity (Vero): 400 µg/mL; MIC (Human alphaherpesvirus 1 [19]): 240 µg/mL (≈ 711 µM); MIC (Sindbis virus): > 80 µg/mL; MIC [20]: > 400 µg/mL; MIC [21]: > 400 µg/mL; MIC [22]: > 80 µg/mL; MIC (Human alphaherpesvirus 1 [23]): > 400 µg/mL; CC50 [24]: > 50 µg/mL; MIC (Human alphaherpesvirus 1 [25]): 240 µg/mL (≈ 711 µM); Activity [26]: 9.5%; IC50 [26]: > 88.3 µg/mL
